Converted amounts (≈) assume the structure as drawn.

The text below walks through data of ChEMBL document CHEMBL1687755, “PER-6, an extended-spectrum beta-lactamase from Aeromonas allosaccharophila” (Antimicrob Agents Chemother, 2010).

Experiment [1] relates to Aeromonas allosaccharophila. The experiment can be described thus: Antimicrobial activity against Aeromonas allosaccharophila AL-1 expressing beta-lactamase PER6 by agar dilution method. It is filed as functional. A digest of the protocol: (§1)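 The test organism was environmental isolate AL-1, recovered from Seine River water on MacConkey agar containing ceftazidime (2 μg/ml). It was identified by API 32GN and 16S rRNA gene sequencing. MICs were determined by agar dilution on Mueller-Hinton agar and interpreted by CLSI guidelines.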
A general note: Agar dilution tests growth on a series of plates holding different concentrations.

Experiment [2] relates to Escherichia coli. The experiment can be described thus: Antimicrobial activity against Escherichia coli DH10B by agar dilution method. It is filed as functional. The following applies: K-12 DH10B. A digest of the protocol: (§2)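 MICs measured by agar dilution on Mueller-Hinton agar plates, the method used for imipenem and imipenem combined with clavulanate; other MICs were obtained by Etest. Results were interpreted according to CLSI guidelines. Test strains were E. coli DH10B recombinants carrying cloned PER-1, PER-2 or PER-6 β-lactamase genes.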

Experiment [3] concerns Escherichia coli. The experiment can be described thus: Antimicrobial activity against Escherichia coli DH10B harboring recombinant Aeromonas allosaccharophila AL-1 beta-lactamase PER1 by agar dilution method. It is filed as functional. The following applies: K-12 DH10B.
Experiment [4] deals with Aeromonas allosaccharophila. In words: Ratio of Kcat to Km for Aeromonas allosaccharophila AL-1 beta-lactamase PER2.
In experiment [5] the test system is Escherichia coli. In words: Antimicrobial activity against Escherichia coli DH10B harboring recombinant Aeromonas allosaccharophila AL-1 beta-lactamase PER6 by agar dilution method. Conditions: K-12 DH10B. It is filed as functional.
Experiment [6] relates to Escherichia coli. The experiment can be described thus: Antimicrobial activity against Escherichia coli DH10B harboring recombinant Aeromonas allosaccharophila AL-1 beta-lactamase PER2 by agar dilution method. The experiment is classed as functional. Conditions: K-12 DH10B.
The subject of experiment [7] is Escherichia coli. The experiment can be described thus: Antimicrobial activity against Escherichia coli DH10B by agar dilution method in presence of 4 ug/ml of clavulanic acid. It is filed as functional. Conditions: K-12 DH10B. The gist of the method: as §2
Experiment [8] has as its system Aeromonas allosaccharophila. The experiment can be described thus: Antimicrobial activity against Aeromonas allosaccharophila AL-1 expressing beta-lactamase PER6 by agar dilution method in presence of 4 ug/ml of clavulanic acid. It is filed as functional. The gist of the method: as §1
For experiment [9], the system named is Escherichia coli. In words: Antimicrobial activity against Escherichia coli DH10B harboring recombinant Aeromonas allosaccharophila AL-1 beta-lactamase PER2 by agar dilution method in presence of 4 ug/ml of clavulanic acid. It is filed as functional. Conditions: K-12 DH10B.
Experiment [10] concerns Escherichia coli. In words: Antimicrobial activity against Escherichia coli DH10B harboring recombinant Aeromonas allosaccharophila AL-1 beta-lactamase PER6 by agar dilution method in presence of 4 ug/ml of clavulanic acid. The experiment is classed as functional. Conditions: K-12 DH10B.
Experiment [11] has as its system Escherichia coli. The experiment can be described thus: Antimicrobial activity against Escherichia coli DH10B harboring recombinant Aeromonas allosaccharophila AL-1 beta-lactamase PER1 by agar dilution method in presence of 4 ug/ml of clavulanic acid. Conditions: K-12 DH10B. The experiment is classed as functional.

Broadly, the MIC is the least concentration at which growth counts as inhibited. With `C[C@@H](O)[C@H]1C(=O)N2C(C(=O)O)=C(S[C@@H]3CN[C@H](C(=O)Nc4cccc(C(=O)O)c4)C3)[C@H](C)[C@H]12`, the MIC in experiment [1] is 0.5 µg/mL (≈ 1.05 µM); with Escherichia coli [2], less than 0.03 µg/mL.

By kcat/Km is commonly meant the second-order rate constant that governs catalysis at low substrate concentration. `CO/N=C(\C(=O)N[C@@H]1C(=O)N2C(C(=O)[O-])=C(C[N+]3(C)CCCC3)CS[C@H]12)c1csc(N)n1`: the MIC in experiment [1] was 0.5 µg/mL (≈ 1.04 µM); with Escherichia coli [3], 16 µg/mL; with Escherichia coli [5] it was 32 µg/mL; with Escherichia coli [6] it was 32 µg/mL. Also, the kcat/Km in experiment [4] turned out to be 20000 M⁻¹ s⁻¹.

`CC1(C)S[C@@H]2[C@H](NC(=O)Cc3ccccc3)C(=O)N2[C@H]1C(=O)O`: in [4], the kcat/Km stood at 120000 M⁻¹ s⁻¹.

For `CC1(C)S[C@@H]2[C@H](NC(=O)[C@H](N)c3ccccc3)C(=O)N2[C@H]1C(=O)O`, the catalytic efficiency (kcat/Km) in [4] was determined as 330000 M⁻¹ s⁻¹.

Consider `CC1(C)S[C@@H]2[C@H](NC(=O)[C@H](N)c3ccc(O)cc3)C(=O)N2[C@H]1C(=O)O` [AMOXICILLIN], for which the minimum inhibitory concentration (MIC) in [1] was more than 256 µg/mL; in the experiment on Escherichia coli [3], more than 256 µg/mL; in the experiment with Escherichia coli [7] it was 4 µg/mL; in experiment [8], 12 µg/mL; in the experiment on Escherichia coli [9], 6 µg/mL; in the experiment on Escherichia coli [2], 4 µg/mL (≈ 10.9 µM). The MIC in the experiment on Escherichia coli [10] is 4 µg/mL; with Escherichia coli [5] it was more than 256 µg/mL; in the experiment with Escherichia coli [11], 4 µg/mL; in the experiment on Escherichia coli [6], more than 256 µg/mL.

For the compound `C[C@H]1[C@H](NC(=O)/C(=N\OC(C)(C)C(=O)O)c2csc(N)n2)C(=O)N1S(=O)(=O)O` [AZTREONAM], the MIC in experiment [1] is 1 µg/mL (≈ 2.3 µM); with Escherichia coli [3], more than 256 µg/mL; with Escherichia coli [5] it was more than 256 µg/mL; in the experiment with Escherichia coli [6] it was more than 256 µg/mL. Moreover, the catalytic efficiency (kcat/Km) in experiment [4] was 120000 M⁻¹ s⁻¹.

`CO/N=C(\C(=O)N[C@@H]1C(=O)N2C(C(=O)O)=C(COC(C)=O)CS[C@H]12)c1csc(N)n1` [CEFOTAXIME]: the MIC is 2 µg/mL (≈ 4.39 µM) in experiment [1]; 48 µg/mL with Escherichia coli [3]; 0.12 µg/mL (≈ 0.263 µM) in the experiment on Escherichia coli [2]; 64 µg/mL in the experiment on Escherichia coli [5]; 64 µg/mL in the experiment with Escherichia coli [6]. Also, the kcat/Km in [4] was 760000 M⁻¹ s⁻¹.

`CO[C@@]1(NC(=O)Cc2cccs2)C(=O)N2C(C(=O)O)=C(COC(N)=O)CS[C@@H]21` [CEFOXITIN]: the MIC in [1] worked out at 0.5 µg/mL (≈ 1.17 µM); in the experiment on Escherichia coli [3], 2 µg/mL; with Escherichia coli [2], 1 µg/mL (≈ 2.34 µM); with Escherichia coli [5], 2 µg/mL; in the experiment with Escherichia coli [6], 2 µg/mL. Further, the kcat/Km in experiment [4] was less than 10000 M⁻¹ s⁻¹.
